For one series, the system named is aPTT. The experiment in a line: Activated partial thromboplastin time. It is filed as in vivo, human. The settings on record: for aPTT percentage change from baseline at mean peak: single oral 60 mg. The method, boiled down:
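Participants (n = 8 per group) were grouped by eGFR (MDRD formula): normal ≥ 90, moderate ≥ 30 to ≤ 59, or severe < 30 mL/min/1.73 m2 (not on dialysis). They were matched by age, body weight and sex. Each received a single oral dose of test compound after a standard meal. aPTT was an exploratory PD biomarker, measured by a validated central-laboratory assay. Baseline was predose Day 1.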

The format of series [1] is in vivo, human. Particulars: for AUC / AUC(0-t) / AUC(0-inf) / Cmax / Tmax / half-life: human, plasma, po, 60 mg; for AUC: AUC96, single oral 60 mg; for AUC / AUC(0-t) / AUC(0-inf) / Cmax / %Urt (percentage dose recovered in urine) / CLT/F (apparent total body clearance): adjusted geometric mean (%CV); for AUC(0-t): AUCt; for AUC(0-t) / AUC(0-inf) / Cmax / Tmax / half-life / %Urt (percentage dose recovered in urine) / CLT/F (apparent total body clearance): single oral 60 mg; for Cmax: n = 8; for Tmax: median (minimum–maximum); for half-life: T½ (terminal plasma half-life), mean (SD). The method, boiled down: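 There were three eGFR-defined groups (MDRD; n = 8 each, matched by age, weight and sex). Each participant received one oral 60 mg dose after a standard meal, with serial plasma and urine collection. Plasma concentrations were measured by validated LC-MS/MS. Urine recovery was the sum of concentration × urine volume per collection interval, expressed as % of dose. CLT/F came from plasma concentration-time data. Values are adjusted geometric mean (%CV).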

The nature of series [2]: Milvexian plasma protein binding by LC-MS/MS. It is filed as in vitro ADME, human. The settings on record: adjusted geometric mean (%CV); for fraction unbound: human, plasma, %fu (fraction of unbound drug). The method, boiled down:
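The severe group had eGFR < 30 mL/min/1.73 m2 (MDRD) and no dialysis, and received a single oral 60 mg dose after a standard meal. A designated protein-binding blood sample was analysed for […] test compound by validated LC-MS/MS. Results were reported as adjusted geometric mean (%CV).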

Series [3] can be described thus: Linear regression of log-transformed PK parameters versus eGFR or CrCL. It is filed as in vivo, human. The settings on record: for increase in overall exposure: regression analysis.
For series [4] the following is noted: previous first-in-human study; cited from earlier work.
The next series in a line: Safety and tolerability. It is filed as in vivo, human. The settings on record: for Any AE / Headache / Somnolence: single oral 60 mg.
The conditions of series [5]: patients with severe renal impairment (CrCL of 15 mL/min) compared with healthy participants; cited from earlier work.
The conditions of series [6]: patients undergoing dialysis compared with healthy participants; cited from earlier work.
Where [7] appears, read: CrCL 30 vs CrCL 90 mL/min, CrCL-based regression.
Setting [8] is: eGFR 15 vs eGFR 90 mL/min/1.73 m^2, eGFR-based regression.
[9] abbreviates: eGFR 30 vs eGFR 90 mL/min/1.73 m^2, eGFR-based regression.
[10] abbreviates: single dose 60 mg, all 24 participants.
[11] abbreviates: moderate renal impairment, n = 8.

Molecules are shown by their SMILES. Several values for one entry are separate records, joined by “and”; a condition that tells them apart may be missing. Equal values may be shown once. Read-outs that look alike come from different tables or passages of the source.

In general, AUC refers to the area under the concentration-time curve, a measure of exposure. In general, AUC(0-t) refers to the area under the concentration-time curve up to a stated or last time point. One may read the AUC(0-inf) as total exposure, with the tail of the curve extrapolated. The Cmax is the maximum level reached in the sampled fluid or tissue. By Tmax is commonly meant the time from dosing to the highest level. What is called half-life is the time in which the quantity being followed falls by half. Low values mean fast loss, high ones slow loss. The term fraction unbound denotes free concentration divided by total concentration. Low readings indicate little free substance, high ones much free substance. In the case of `C[C@@H]1CCC[C@H](n2cnc(-c3cc(Cl)ccc3-n3cc(Cl)nn3)cc2=O)c2cc(ccn2)-c2c(cnn2C(F)F)NC1=O` [milvexian, Milvexian], the “aPTT percentage change from baseline at mean peak” value in the series on aPTT (moderate renal impairment, 5 h postdose) was 97%; in the series on aPTT (normal renal function, 5 h postdose), 127%; in the series with aPTT (severe renal impairment, 6 h postdose) it was 100%. Further, the “effect on aPTT” value in the series on aPTT (single oral dose, all renal function groups) was “concentration-dependent prolongation of aPTT”. Also, the exposure (AUC) in series [1] (moderate renal impairment) was 5020 ng·h/mL; in series [1] (normal renal function) it was 3880 ng·h/mL; in series [1] (severe renal impairment), 7170 ng·h/mL. Besides, the results for the AUC(0-t) in series [1] (moderate renal impairment), in series [1] (normal renal function) and in series [1] (severe renal impairment) were 5000 ng·h/mL, 3860 ng·h/mL and 7090 ng·h/mL, respectively. The AUC(0-inf) in series [1] (moderate renal impairment) came to 5150 ng·h/mL; in series [1] (normal renal function), 3920 ng·h/mL; in series [1] (severe renal impairment), 7410 ng·h/mL. Further, the results for the Cmax in series [1] (moderate renal impairment (eGFR ≥ 30 to ≤ 59)), in series [1] (normal renal function (eGFR ≥ 90)) and in series [1] (severe renal impairment (eGFR < 30)) were 406 ng/mL, 462 ng/mL and 462 ng/mL, respectively. The Tmax in series [1] (moderate renal impairment) stood at 4.75 h; in series [1] (normal renal function), 4.5 h; in series [1] (severe renal impairment) it was 5 h. Also, the half-life in series [1] (moderate renal impairment) is 18 h; in series [1] (normal renal function) it was 13.8 h; in series [1] (severe renal impairment), 17.7 h. In addition, the “%Urt (percentage dose recovered in urine)” value is 7.64 (33) % in series [1] (moderate renal impairment), 10.5 (45) % in series [1] (normal renal function) and 3.14 (75) % in series [1] (severe renal impairment). Further, the “CLT/F (apparent total body clearance)” value in series [1] (moderate renal impairment) is 11.6 L/h and 11.6 (32) L/h; in series [1] (normal renal function), 15.3 L/h and 15.3 (36) L/h; in series [1] (severe renal impairment) it was 8.10 L/h and 8.10 (37) L/h. In addition, the unbound share (fraction unbound) in series [2] (moderate renal impairment) turned out to be 0.0881; in series [2] (normal renal function), 0.0885; in series [2] (severe renal impairment) it was 0.084. Besides, the “%Protein binding” value in series [2] (severe renal impairment) is on record as 91.5 (1) %. Also, the “increase in AUCt” value in series [3] (CrCL 15 vs CrCL 90 mL/min, CrCL-based regression) worked out at 49%; in series [3] (setting [7]), 38%; in series [3] (setting [8]), 50%; in series [3] (setting [9]) it was 39%. The “increase in AUC∞” value is 40% in series [3] (setting [7]), 54% in series [3] (setting [8]) and 41% in series [3] (setting [9]). Moreover, the “increase in overall exposure” value in series [3] (moderate renal impairment group) was “approximately 40%”; in series [3] (severe renal impairment group), about 50%. Also, in series [4], the renal excretion entry is given as “below 20%”. The participants reporting headache in “Safety and tolerability” (setting [10]) stood at 8.3%. For the same compound, the “participants reporting one AE” value in the series “Safety and tolerability” (setting [10]) turned out to be 12.5%. Besides, in “Safety and tolerability” (setting [10]), the participants reporting somnolence stood at 4.2%. Moreover, the bleeding events entry in the series “Safety and tolerability” (single dose 60 mg, all renal function groups) is “No bleeding events were reported”. Besides, the “Any AE” value in the series “Safety and tolerability” (setting [11]) was 1 (12.5) n (%); in the series “Safety and tolerability” (normal renal function, n = 8) it was 1 (12.5) n (%); in the series “Safety and tolerability” (severe renal impairment, n = 8), 1 (12.5) n (%); in the series “Safety and tolerability” (total, N = 24) it was 3 (12.5) n (%). Also, the Headache in “Safety and tolerability” (setting [11]) is recorded as 1 (12.5) n (%); in “Safety and tolerability” (normal renal function, n = 8), 0 n (%); in “Safety and tolerability” (severe renal impairment, n = 8), 1 (12.5) n (%); in the series “Safety and tolerability” (total, N = 24), 2 (8.3) n (%). Also, the Somnolence in “Safety and tolerability” (setting [11]) was 0 n (%); in the series “Safety and tolerability” (normal renal function, n = 8) it was 1 (12.5) n (%); in the series “Safety and tolerability” (severe renal impairment, n = 8), 0 n (%); in the series “Safety and tolerability” (total, N = 24) it was 1 (4.2) n (%).

Take `COc1ccc(-n2nc(C(N)=O)c3c2C(=O)N(c2ccc(N4CCCCC4=O)cc2)CC3)cc1` [apixaban]: in series [5], the increase in exposure is 44%.

On to `O=C(NC[C@H]1CN(c2ccc(N3CCOCC3=O)cc2)C(=O)O1)c1ccc(Cl)s1` [rivaroxaban], for which the increase in exposure in series [6] is on record as 56%.
